ChEMBL document CHEMBL1629548, “In vitro activities of tigecycline against clinical isolates of Aeromonas, Vibrio, and Salmonella species in Taiwan” (2008)

What was measured:
Format in all cases: functional
Aeromonas hydrophila = experiment: Antimicrobial activity against Aeromonas hydrophila assessed as susceptibility level by disk diffusion method
In short: (§1)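 Cefotaxime and ciprofloxacin susceptibility taken from routine clinical laboratory reports; disk diffusion per CLSI guidelines.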

Aeromonas caviae = experiment: Antimicrobial activity against Aeromonas caviae assessed as susceptibility level by disk diffusion method; in short: as §1
Aeromonas sobria = experiment: Antimicrobial activity against Aeromonas sobria assessed as susceptibility level by disk diffusion method; in short: as §1
Salmonella [1] = experiment: Antimicrobial activity against Salmonella serogroup O8 assessed as susceptibility level by disk diffusion method; in short: as §1
Salmonella [2] = experiment: Antimicrobial activity against Salmonella serogroup O9 assessed as susceptibility level by disk diffusion method; in short: as §1
Salmonella enterica = experiment: Antimicrobial activity against Salmonella serotype Choleraesuis assessed as susceptibility level by disk diffusion method
In short: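 Cefotaxime and ciprofloxacin susceptibility was taken from routine laboratory reports. These were generated by disk diffusion according to CLSI guidelines.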

Salmonella [3] = experiment: Antimicrobial activity against Salmonella serogroup O7 assessed as susceptibility level by disk diffusion method; in short: as §1

| SMILES | Activity (Aeromonas hydrophila) | Activity (Aeromonas caviae) | Activity (Aeromonas sobria) | Activity (Salmonella [1]) | Activity (Salmonella [2]) | Activity (Salmonella enterica) | Activity (Salmonella [3]) |
| --- | --- | --- | --- | --- | --- | --- | --- |
| CO/N=C(\C(=O)N[C@@H]1C(=O)N2C(C(=O)O)=C(COC(C)=O)CS[C@H]12)c1csc(N)n1 [CEFOTAXIME] | 79% | 73% | 95% | – | – | – | – |
| O=C(O)c1cn(C2CC2)c2cc(N3CCNCC3)c(F)cc2c1=O [CIPROFLOXACIN] | 90% | 86% | 93% | 57% | 96% | 22% | 77% |
